Compound activity deposited in PubChem by several laboratories.
An excerpt weighted towards active compounds, which were near 4.2% of everything screened.
AHR act = AHR activators, primary screen, cell-based, luminescence, luciferase reporter, human. AHR-responsive luciferase reporter cells. activation, % at 5 µM. Aryl hydrocarbon receptor (Homo sapiens), P35869. 2.5% of 320,000 active; in the data active = activation above about 47%
SENP1 FRET inh = human SENP1 catalytic domain inhibitors, primary screen, biochemical, FRET, uHTS; 0.21% of 360,000 active; Sentrin-specific protease 1 (Homo sapiens), Q9P0U3; recombinant SENP1 catalytic domain, CyPet-SUMO1-YPet FRET cleavage; inhibition, % at 10 µM; AID 624204, 2012;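 active = inhibition at least 30% at 10 µM, raw YFP signal under a set limit, fluorescence ratio 0.5 to 1.5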
Target sequence (Q9P0U3 419-644 limits assumed): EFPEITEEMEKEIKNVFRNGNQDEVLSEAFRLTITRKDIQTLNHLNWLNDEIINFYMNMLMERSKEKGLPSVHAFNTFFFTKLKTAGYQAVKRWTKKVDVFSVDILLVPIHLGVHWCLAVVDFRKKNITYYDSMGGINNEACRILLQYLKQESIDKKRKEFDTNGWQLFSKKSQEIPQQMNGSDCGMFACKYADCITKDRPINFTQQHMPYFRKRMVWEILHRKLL
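Assay system: hSENP1 catalytic domain, recombinant. Amount: SENP1 enzyme, 20 pM final. Schedule: 50 min reaction, RT, dark. Technique: FRET, CFP and YFP emission. Control set: no-enzyme wells low, DMSO-plus-enzyme wells high control.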
HDAC3 inh = HDAC3 deacetylase inhibitors, primary screen, biochemical, fluorescence, cell-free homogeneous. recombinant HDAC3, fluorogenic peptide/trypsin coupled. Histone deacetylase 3 (Homo sapiens), O15379. 0.15% of 320,000 active. inhibition, % at 8.3 µM; in the data active = inhibition above about 26%, passing the limit was not always enough
CTSL1 counter-1 = Fasciola hepatica cathepsin L1 inhibitors, primary screen, counter-screen for PFM18AAP inhibitor project, biochemical, QFRET, fluorogenic peptide substrate; recombinant F. hepatica cathepsin L1, Z-Leu-Arg-MCA fluorescence; inhibition, % at 5.96 µM; 0.49% of 300,000 active; AID 1906, 2009;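 active = inhibition above the mean of all tested compounds plus 3 SD, set per screening campaign, cut at about 17% in these data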
FXN GAA850 act = FXN promoter activators, primary screen, cell-based, luciferase luminescence, HEK293 lucGAA850; 0.56% of 360,000 active; HEK293 lucGAA850 FXN promoter luciferase reporter, 24 h; percent of 10 µM SAHA response; AID 540364, 2011; activation, % at 6 µM;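 active = activation above the average of all compounds screened plus 3 SD, cutoff fixed separately per campaign, cut at about 7.5% in these data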
PfM18AAP inh-1 = PfM18AAP inhibitors, malaria aminopeptidase, primary screen, biochemical, QFRET, recombinant enzyme. M18 aspartyl aminopeptidase (Plasmodium falciparum 3D7). H-Glu-NHMec fluorogenic cleavage. inhibition, % at 7.35 µM. 1.2% of 290,000 active. AID 1822, 2009;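 active = inhibition above the campaign mean inhibition over all tested compounds plus 3 SD, cut at about 28% in these data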
PfM18AAP inh-2 = PfM18AAP inhibitors, malaria aminopeptidase, confirmation, biochemical, QFRET, recombinant enzyme, triplicate; shares compounds with PfM18AAP inh-1; H-Glu-NHMec fluorogenic cleavage; inhibition, % at 7.35 µM; 28% of 2,400 active;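 active = mean inhibition over replicate wells above the hit cutoff set for the earlier primary screen, cut at about 29% in these data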
CTSL1 counter-2 = cathepsin L1 inhibitors, retest, confirmation, counter-screen for PFM18AAP inhibitor project, biochemical, QFRET, triplicate; purified cathepsin L1, Z-Leu-Arg-MCA fluorescence; shares compounds with PfM18AAP inh-1; inhibition, % at 5.96 µM; 2,400 tested, under 10 active; AID 2178, 2009;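 active = average inhibition across replicates above the hit cutoff set in the earlier primary screen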
Target sequence (P07711 whole entry, looked up): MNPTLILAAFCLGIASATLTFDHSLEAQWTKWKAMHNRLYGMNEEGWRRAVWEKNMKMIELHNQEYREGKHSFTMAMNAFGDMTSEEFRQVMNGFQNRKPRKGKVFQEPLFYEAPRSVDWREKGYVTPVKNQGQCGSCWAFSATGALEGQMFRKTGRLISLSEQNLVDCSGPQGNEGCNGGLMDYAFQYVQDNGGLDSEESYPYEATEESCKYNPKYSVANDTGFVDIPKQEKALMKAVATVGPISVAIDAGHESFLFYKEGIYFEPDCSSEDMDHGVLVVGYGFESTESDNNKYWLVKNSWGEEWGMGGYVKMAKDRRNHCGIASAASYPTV
Each line names hits and unclear results; the compound was inactive in the other large screens (follow-up assays come after a bar, where shown).

COc1ccc(-n2c(CNC(=O)COc3ccccc3)n[nH]c2=S)cc1	PfM18AAP inh-1 32.7 | PfM18AAP inh-2 inactive | CTSL1 counter-2 inactive
COC(=O)C1=C(C)N(Cc2ccc3c(c2)OCO3)C(=O)C1	PfM18AAP inh-1 34 | PfM18AAP inh-2 inactive | CTSL1 counter-2 inactive
CCCS(=O)(=O)N1CCC(C(=O)NCCCN(CC)c2cccc(C)c2)CC1	PfM18AAP inh-1 40 | PfM18AAP inh-2 inactive | CTSL1 counter-2 inactive
Fc1cccc(NC(=S)NNc2ccccc2)c1	PfM18AAP inh-1 38 | PfM18AAP inh-2 inactive | CTSL1 counter-2 inactive
CCOC(=O)c1cc2c(OC)c(OC)ccc2c2[nH]cc(C#N)c(=O)c12	none (no result: AHR act, HDAC3 inh, CTSL1 counter-1, PfM18AAP inh-1)
CN(CCNC(=O)c1c[nH]c2c1ccc1ccccc12)CCNC(=O)c1c[nH]c2c1ccc1ccccc12	none (no result: AHR act, HDAC3 inh, CTSL1 counter-1, PfM18AAP inh-1)
OCc1ccccc1O[C@@H]1O[C@H](CO)[C@@H](O)[C@H](O)[C@H]1O	none
CCN(CCCNC(=O)c1ccc(N2CCCC2=O)cc1)c1cccc(C)c1	PfM18AAP inh-1 41 | PfM18AAP inh-2 inactive | CTSL1 counter-2 inactive
Cc1cc(Cl)c2oc(C(=O)N3CCN(C4CCS(=O)(=O)C4)CC3)c(C)c2c1 (centres undefined)	none
CC1(C(=O)CSc2ncn[nH]2)CCC(=O)O1 (centres undefined)	PfM18AAP inh-1 58 (no result: SENP1 FRET inh, FXN GAA850 act) | PfM18AAP inh-2 70 | CTSL1 counter-2 inactive
CCCCC(=O)NNC(=S)NC(=O)c1ccc(C)cc1	PfM18AAP inh-1 45.6 | PfM18AAP inh-2 inactive | CTSL1 counter-2 inactive
O=C(COc1ccccc1)NCc1n[nH]c(=S)n1-c1ccccc1	PfM18AAP inh-1 41.7 | PfM18AAP inh-2 inactive | CTSL1 counter-2 inactive
CCOC(=O)c1sc(SCc2ccccc2)c2c1CC(C)(C)CC2=O	none (no result: PfM18AAP inh-1)
COc1ccc(/C=C2\SC(=O)N(CC(=O)NN3CCN(C)CC3)C2=O)cc1OC	PfM18AAP inh-1 37 | PfM18AAP inh-2 inactive | CTSL1 counter-2 inactive
COc1ccc(-c2nc3ccc(Cl)cn3c2Cc2cccc(F)c2)cc1OC	none (no result: AHR act, HDAC3 inh, CTSL1 counter-1, FXN GAA850 act, PfM18AAP inh-1)
CNC(=S)NNc1nc(C)cc(C)n1	PfM18AAP inh-1 68 | PfM18AAP inh-2 48 | CTSL1 counter-2 inactive
CCNc1c([N+](=O)[O-])c(=O)n(CC)c2ccccc12	none
N#CC1C(=N)Cc2ccccc2-c2ccccc21 (centres undefined)	none (no result: AHR act, HDAC3 inh, CTSL1 counter-1, PfM18AAP inh-1)
CC(C)=NNc1cnnc2ccc([N+](=O)[O-])cc12	none (no result: AHR act, HDAC3 inh, CTSL1 counter-1, FXN GAA850 act, PfM18AAP inh-1)
Oc1ccc2c(c1)C1CCCC1(N1CCOCC1)O2 (centres undefined)	PfM18AAP inh-1 35.6 | PfM18AAP inh-2 inactive | CTSL1 counter-2 inactive
NC(=S)NNC(=O)Nc1ccc(Cl)c(Cl)c1	PfM18AAP inh-1 35 | PfM18AAP inh-2 inactive | CTSL1 counter-2 inactive
CC(C)CN(C(=O)COC(=O)c1ccccn1)c1c(N)n(Cc2ccccc2)c(=O)[nH]c1=O	none (no result: PfM18AAP inh-1)
CC(C)Nc1nc(Nc2ccc(Cl)cc2F)c2sccc2n1	none (no result: AHR act, HDAC3 inh, CTSL1 counter-1, PfM18AAP inh-1)
O=C1c2cc3c(cc2CCC1c1ccc2c(c1)OCO2)OCO3 (centres undefined)	none (no result: AHR act, HDAC3 inh, CTSL1 counter-1, PfM18AAP inh-1)
Cc1ccc(C(O)c2ncc(-c3ccccc3Cl)[nH]2)cc1F (centres undefined)	none (no result: AHR act, HDAC3 inh, CTSL1 counter-1, PfM18AAP inh-1)
CC(=O)Nc1nonc1NC(=O)CSc1ncn[nH]1	PfM18AAP inh-1 48 | PfM18AAP inh-2 40 | CTSL1 counter-2 inactive
Cc1cc(C)nc(SCC(=O)c2cc3ccccc3oc2=O)n1	PfM18AAP inh-1 40.1 | PfM18AAP inh-2 inactive | CTSL1 counter-2 inactive
CC(C)(C)Cc1c(-c2cccc(Cl)c2)nc2ccc(Br)cn12	none (no result: AHR act, HDAC3 inh, CTSL1 counter-1, FXN GAA850 act, PfM18AAP inh-1)
CCN(C(=O)CN1C(=O)/C(=C/c2ccccc2)SC1=S)C1CCS(=O)(=O)C1 (centres undefined)	none
Cc1c(Br)c(O)c(Br)c2sc(=O)oc12	PfM18AAP inh-1 36 | PfM18AAP inh-2 inactive | CTSL1 counter-2 inactive
O=C(CSc1ncn[nH]1)OCN1C(=O)c2ccccc2C1=O	PfM18AAP inh-1 85 | PfM18AAP inh-2 88 | CTSL1 counter-2 inactive
COC(=O)c1c(-c2ccc(C)cc2)csc1NC(=O)c1c(-c2ccccc2)noc1C	none (no result: SENP1 FRET inh, FXN GAA850 act)
CSc1nsc(SCC(=O)Nc2ccc(NC(C)=O)cc2)n1	none
CC(=O)c1c(C)[nH]c(C(=O)OCC(=O)c2ccc3c(c2)NC(=O)CO3)c1C	none (no result: CTSL1 counter-1, PfM18AAP inh-1)
O=C(c1ccccc1)c1ncc(C(F)(F)F)cc1Cl	none
Cc1ccc2[nH]c3c(c2c1)CCc1cn[nH]c1-3	AHR act 53, PfM18AAP inh-1 33 | PfM18AAP inh-2 inactive | CTSL1 counter-2 inactive
COc1ccc(/C=N/NS(=O)(=O)c2ccc(F)cc2)cc1COc1cc(F)ccc1[N+](=O)[O-]	PfM18AAP inh-1 65 | PfM18AAP inh-2 inactive | CTSL1 counter-2 inactive
CN1CCc2c(sc3nc(SCC(=O)NCc4ccco4)n(-c4ccccc4)c(=O)c23)C1	PfM18AAP inh-1 39 | PfM18AAP inh-2 inactive | CTSL1 counter-2 inactive
CCOc1ccc(NC(=O)CSc2nnc(NC(=O)C3CC3)s2)cc1	none
OC(Cc1ccccc1)c1ncc(-c2ccc3ccccc3c2)[nH]1 (centres undefined)	none (no result: AHR act, HDAC3 inh, CTSL1 counter-1, PfM18AAP inh-1)
